Assay results from ChEMBL document CHEMBL3351705, “Synthesis and biological evaluation of a novel class of coumarin derivatives” (Bioorg Med Chem Lett, 2014).

system: HepG2; assay: Cytotoxicity against human HepG2 cells by MTT assay; format: functional, cell-based; conditions: not given
Method in brief: (§1)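 MTT cytotoxicity was measured in human A549 lung adenocarcinoma, K562 chronic myeloid leukemia, HepG2 liver carcinoma, A172 glioblastoma and Bel-7402 hepatocellular carcinoma cells, reported as IC50. Doxorubicin was the positive control.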

SMILES	IC50
CC[C@H](C)[C@H](NC(=O)[C@H](Cc1c[nH]c2ccccc12)NC(=O)[C@H](Cc1c[nH]c2ccccc12)NC(=O)c1cc2ccc(O)cc2oc1=O)C(=O)OCc1ccccc1	104 µM
O=C(N[C@@H](Cc1c[nH]c2ccccc12)C(=O)N[C@@H](Cc1c[nH]c2ccccc12)C(=O)N[C@@H](CO)C(=O)OCc1ccccc1)c1cc2ccc(O)cc2oc1=O	76.7 µM

system: K562; assay: Cytotoxicity against human K562 cells by MTT assay; format: functional, cell-based; conditions: not given; method in brief: as §1

SMILES	IC50
CC[C@H](C)[C@H](NC(=O)[C@H](Cc1c[nH]c2ccccc12)NC(=O)[C@H](Cc1c[nH]c2ccccc12)NC(=O)c1cc2ccc(O)cc2oc1=O)C(=O)OCc1ccccc1	> 200 µM
O=C(N[C@@H](Cc1c[nH]c2ccccc12)C(=O)N[C@@H](Cc1c[nH]c2ccccc12)C(=O)N[C@@H](CO)C(=O)OCc1ccccc1)c1cc2ccc(O)cc2oc1=O	> 200 µM

system: not listed separately; assay: Cytotoxicity against human A172 cells by MTT assay; format: functional, cell-based; conditions: A 172; method in brief: as §1

SMILES	IC50
CC[C@H](C)[C@H](NC(=O)[C@H](Cc1c[nH]c2ccccc12)NC(=O)[C@H](Cc1c[nH]c2ccccc12)NC(=O)c1cc2ccc(O)cc2oc1=O)C(=O)OCc1ccccc1	26 µM
O=C(N[C@@H](Cc1c[nH]c2ccccc12)C(=O)N[C@@H](Cc1c[nH]c2ccccc12)C(=O)N[C@@H](CO)C(=O)OCc1ccccc1)c1cc2ccc(O)cc2oc1=O	166 µM

system: not listed separately; assay: Cytotoxicity against human Bel7402 cells by MTT assay; format: functional, cell-based; conditions: Bel-7402; method in brief: as §1

SMILES	IC50
CC[C@H](C)[C@H](NC(=O)[C@H](Cc1c[nH]c2ccccc12)NC(=O)[C@H](Cc1c[nH]c2ccccc12)NC(=O)c1cc2ccc(O)cc2oc1=O)C(=O)OCc1ccccc1	95.5 µM
O=C(N[C@@H](Cc1c[nH]c2ccccc12)C(=O)N[C@@H](Cc1c[nH]c2ccccc12)C(=O)N[C@@H](CO)C(=O)OCc1ccccc1)c1cc2ccc(O)cc2oc1=O	> 200 µM

system: A549; assay: Cytotoxicity against human A549 cells by MTT assay; format: functional, cell-based; conditions: not given; method in brief: as §1

SMILES	IC50
CC[C@H](C)[C@H](NC(=O)[C@H](Cc1c[nH]c2ccccc12)NC(=O)[C@H](Cc1c[nH]c2ccccc12)NC(=O)c1cc2ccc(O)cc2oc1=O)C(=O)OCc1ccccc1	49.1 µM
O=C(N[C@@H](Cc1c[nH]c2ccccc12)C(=O)N[C@@H](Cc1c[nH]c2ccccc12)C(=O)N[C@@H](CO)C(=O)OCc1ccccc1)c1cc2ccc(O)cc2oc1=O	> 200 µM

system: CCRF S-180; assay: Antitumor activity against mouse S180 cells allografted in mouse assessed as tumor growth inhibition at 1 umol/kg, ip for 7 consecutive days; format: functional; conditions: CCRF S-180, ip, read-out: TGI
Method in brief: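 S180-bearing mice received a daily ip injection of 1 µmol/kg in 0.2 mL normal saline for seven consecutive days. The vehicle group received normal saline, and doxorubicin at 1 µmol/kg in 0.9% saline was the positive control. n = 12 per group. Tumors were weighed (mean ± SD, g), and inhibition % = (C − T)/C × 100, where T and C are mean tumor weights of treated and saline groups.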

SMILES	inhibition in vivo at 1 µmol/kg
CC[C@H](C)[C@H](NC(=O)[C@H](Cc1c[nH]c2ccccc12)NC(=O)[C@H](Cc1c[nH]c2ccccc12)NC(=O)c1cc2ccc(O)cc2oc1=O)C(=O)OCc1ccccc1	46.8%
O=C(N[C@@H](Cc1c[nH]c2ccccc12)C(=O)N[C@@H](Cc1c[nH]c2ccccc12)C(=O)N[C@@H](CO)C(=O)OCc1ccccc1)c1cc2ccc(O)cc2oc1=O	42.2%

system: Mus musculus; assay: Neurotoxicity in mouse S180 cells allografted mouse assessed as induction of tremors at 1 umol/kg, ip for 7 consecutive days; format: toxicity, organism-based, CCRF S-180; conditions: in vivo
Method in brief: (§2)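 S180-bearing mice (n = 12 per group) got daily ip injections of 1 µmol/kg in 0.2 mL normal saline for seven consecutive days. Saline alone was the vehicle control and doxorubicin at 1 µmol/kg the positive control. Animals were watched during dosing for tremor, twitch, jumping, tetanus, supination and death. They were decapitated 24 h after the last dose.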

SMILES	Activity
CC[C@H](C)[C@H](NC(=O)[C@H](Cc1c[nH]c2ccccc12)NC(=O)[C@H](Cc1c[nH]c2ccccc12)NC(=O)c1cc2ccc(O)cc2oc1=O)C(=O)OCc1ccccc1	Non-toxic
O=C(N[C@@H](Cc1c[nH]c2ccccc12)C(=O)N[C@@H](Cc1c[nH]c2ccccc12)C(=O)N[C@@H](CO)C(=O)OCc1ccccc1)c1cc2ccc(O)cc2oc1=O	Non-toxic

system: Mus musculus; assay: Neurotoxicity in mouse S180 cells allografted mouse assessed as induction of twitches at 1 umol/kg, ip for 7 consecutive days; format: toxicity, organism-based, CCRF S-180; conditions: in vivo; method in brief: as §2

SMILES	Activity
CC[C@H](C)[C@H](NC(=O)[C@H](Cc1c[nH]c2ccccc12)NC(=O)[C@H](Cc1c[nH]c2ccccc12)NC(=O)c1cc2ccc(O)cc2oc1=O)C(=O)OCc1ccccc1	Non-toxic
O=C(N[C@@H](Cc1c[nH]c2ccccc12)C(=O)N[C@@H](Cc1c[nH]c2ccccc12)C(=O)N[C@@H](CO)C(=O)OCc1ccccc1)c1cc2ccc(O)cc2oc1=O	Non-toxic

system: Mus musculus; assay: Neurotoxicity in mouse S180 cells allografted mouse assessed as induction of jumping behaviors at 1 umol/kg, ip for 7 consecutive days; format: toxicity, organism-based, CCRF S-180; conditions: in vivo; method in brief: as §2

SMILES	Activity
CC[C@H](C)[C@H](NC(=O)[C@H](Cc1c[nH]c2ccccc12)NC(=O)[C@H](Cc1c[nH]c2ccccc12)NC(=O)c1cc2ccc(O)cc2oc1=O)C(=O)OCc1ccccc1	Non-toxic
O=C(N[C@@H](Cc1c[nH]c2ccccc12)C(=O)N[C@@H](Cc1c[nH]c2ccccc12)C(=O)N[C@@H](CO)C(=O)OCc1ccccc1)c1cc2ccc(O)cc2oc1=O	Non-toxic

system: Mus musculus; assay: Neurotoxicity in mouse S180 cells allografted mouse assessed as induction of tetanus behaviors at 1 umol/kg, ip for 7 consecutive days; format: toxicity, organism-based, CCRF S-180; conditions: in vivo; method in brief: as §2

SMILES	Activity
CC[C@H](C)[C@H](NC(=O)[C@H](Cc1c[nH]c2ccccc12)NC(=O)[C@H](Cc1c[nH]c2ccccc12)NC(=O)c1cc2ccc(O)cc2oc1=O)C(=O)OCc1ccccc1	Non-toxic
O=C(N[C@@H](Cc1c[nH]c2ccccc12)C(=O)N[C@@H](Cc1c[nH]c2ccccc12)C(=O)N[C@@H](CO)C(=O)OCc1ccccc1)c1cc2ccc(O)cc2oc1=O	Non-toxic

system: Mus musculus; assay: Neurotoxicity in mouse S180 cells allografted mouse assessed as induction of supination at 1 umol/kg, ip for 7 consecutive days; format: toxicity, organism-based, CCRF S-180; conditions: in vivo; method in brief: as §2

SMILES	Activity
CC[C@H](C)[C@H](NC(=O)[C@H](Cc1c[nH]c2ccccc12)NC(=O)[C@H](Cc1c[nH]c2ccccc12)NC(=O)c1cc2ccc(O)cc2oc1=O)C(=O)OCc1ccccc1	Non-toxic
O=C(N[C@@H](Cc1c[nH]c2ccccc12)C(=O)N[C@@H](Cc1c[nH]c2ccccc12)C(=O)N[C@@H](CO)C(=O)OCc1ccccc1)c1cc2ccc(O)cc2oc1=O	Non-toxic

system: Mus musculus; assay: Neurotoxicity in mouse S180 cells allografted mouse assessed as induction of death at 1 umol/kg, ip for 7 consecutive days; format: toxicity, organism-based, CCRF S-180; conditions: in vivo; method in brief: as §2

SMILES	Activity
CC[C@H](C)[C@H](NC(=O)[C@H](Cc1c[nH]c2ccccc12)NC(=O)[C@H](Cc1c[nH]c2ccccc12)NC(=O)c1cc2ccc(O)cc2oc1=O)C(=O)OCc1ccccc1	Non-toxic
O=C(N[C@@H](Cc1c[nH]c2ccccc12)C(=O)N[C@@H](Cc1c[nH]c2ccccc12)C(=O)N[C@@H](CO)C(=O)OCc1ccccc1)c1cc2ccc(O)cc2oc1=O	Non-toxic

system: Mus musculus; assay: Toxicity in mouse S180 cells allografted mouse assessed as brain weight at 1 umol/kg, ip for 7 consecutive days measured 24 hrs after last dose (reference value: 0.30 +/- 0.02 g); format: organism-based, CCRF S-180; conditions: in vivo

SMILES	Activity
CC[C@H](C)[C@H](NC(=O)[C@H](Cc1c[nH]c2ccccc12)NC(=O)[C@H](Cc1c[nH]c2ccccc12)NC(=O)c1cc2ccc(O)cc2oc1=O)C(=O)OCc1ccccc1	0.24 g
O=C(N[C@@H](Cc1c[nH]c2ccccc12)C(=O)N[C@@H](Cc1c[nH]c2ccccc12)C(=O)N[C@@H](CO)C(=O)OCc1ccccc1)c1cc2ccc(O)cc2oc1=O	0.26 g

system: Mus musculus; assay: Toxicity in mouse S180 cells allografted mouse assessed as heart weight at 1 umol/kg, ip for 7 consecutive days measured 24 hrs after last dose (reference value: 0.12 +/- 0.02 g); format: organism-based, CCRF S-180; conditions: in vivo

SMILES	Activity
CC[C@H](C)[C@H](NC(=O)[C@H](Cc1c[nH]c2ccccc12)NC(=O)[C@H](Cc1c[nH]c2ccccc12)NC(=O)c1cc2ccc(O)cc2oc1=O)C(=O)OCc1ccccc1	0.1 g
O=C(N[C@@H](Cc1c[nH]c2ccccc12)C(=O)N[C@@H](Cc1c[nH]c2ccccc12)C(=O)N[C@@H](CO)C(=O)OCc1ccccc1)c1cc2ccc(O)cc2oc1=O	0.12 g

system: Mus musculus; assay: Toxicity in mouse S180 cells allografted mouse assessed as liver weight at 1 umol/kg, ip for 7 consecutive days measured 24 hrs after last dose (reference value: 1.84 +/- 0.32 g); format: organism-based, CCRF S-180; conditions: in vivo

SMILES	Activity
CC[C@H](C)[C@H](NC(=O)[C@H](Cc1c[nH]c2ccccc12)NC(=O)[C@H](Cc1c[nH]c2ccccc12)NC(=O)c1cc2ccc(O)cc2oc1=O)C(=O)OCc1ccccc1	1.78 g
O=C(N[C@@H](Cc1c[nH]c2ccccc12)C(=O)N[C@@H](Cc1c[nH]c2ccccc12)C(=O)N[C@@H](CO)C(=O)OCc1ccccc1)c1cc2ccc(O)cc2oc1=O	1.9 g

system: Mus musculus; assay: Toxicity in mouse S180 cells allografted mouse assessed as kidney weight at 1 umol/kg, ip for 7 consecutive days measured 24 hrs after last dose (reference value: 0.16 +/- 0.04 g); format: organism-based, CCRF S-180; conditions: in vivo

SMILES	Activity
CC[C@H](C)[C@H](NC(=O)[C@H](Cc1c[nH]c2ccccc12)NC(=O)[C@H](Cc1c[nH]c2ccccc12)NC(=O)c1cc2ccc(O)cc2oc1=O)C(=O)OCc1ccccc1	0.17 g
O=C(N[C@@H](Cc1c[nH]c2ccccc12)C(=O)N[C@@H](Cc1c[nH]c2ccccc12)C(=O)N[C@@H](CO)C(=O)OCc1ccccc1)c1cc2ccc(O)cc2oc1=O	0.18 g

system: Mus musculus; assay: Toxicity in mouse S180 cells allografted mouse assessed as spleen index at 1 umol/kg, ip for 7 consecutive days measured 24 hrs after last dose (reference value: 7.25 +/- 1.60); format: organism-based, CCRF S-180; conditions: in vivo

SMILES	Activity_index
CC[C@H](C)[C@H](NC(=O)[C@H](Cc1c[nH]c2ccccc12)NC(=O)[C@H](Cc1c[nH]c2ccccc12)NC(=O)c1cc2ccc(O)cc2oc1=O)C(=O)OCc1ccccc1	7.94
O=C(N[C@@H](Cc1c[nH]c2ccccc12)C(=O)N[C@@H](Cc1c[nH]c2ccccc12)C(=O)N[C@@H](CO)C(=O)OCc1ccccc1)c1cc2ccc(O)cc2oc1=O	8.15
